Test results: ChEMBL document CHEMBL1255501, “Heteroresistance of Cryptococcus gattii to fluconazole” (2010)
Activity calls are given as the source filed them.

Tests used:
Format in all cases: functional, organism-based
Conditions in all cases: Cryptococcus bacillisporus
[1] = tested on: Cryptococcus gattii species complex; assay: Antimicrobial activity against fluconazole-resistant Cryptococcus gattii serotype B isolate B3939 at 0.5 ug/ml
In short: (§1)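 Strains were grown overnight in YPD broth at 30°C, washed, serially diluted in sterile saline and spotted at 3 μl onto YPD agar alone or YPD agar containing a xenobiotic: rhizoxin 0.5 μg/ml, gliotoxin 3.2 μg/ml or trichostatin A 64 μg/ml. Growth was compared by spot test.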

[2] = tested on: Cryptococcus gattii species complex; assay: Antimicrobial activity against fluconazole-resistant Cryptococcus gattii serotype B isolate NIH412 at 0.5 ug/ml; in short: as §1
[3] = tested on: Cryptococcus gattii species complex; assay: Antimicrobial activity against fluconazole-resistant Cryptococcus gattii serotype C isolate H00581-1941 at 0.5 ug/ml
[4] = tested on: Cryptococcus gattii species complex; assay: Antimicrobial activity against fluconazole-resistant Cryptococcus gattii serotype B isolate NIH184 at 0.5 ug/ml; in short: as §1
[5] = tested on: Cryptococcus gattii species complex; assay: Antimicrobial activity against fluconazole-resistant Cryptococcus gattii serotype B isolate NIH771 at 0.5 ug/ml; in short: as §1
[6] = tested on: Cryptococcus gattii species complex; assay: Antimicrobial activity against fluconazole-resistant Cryptococcus gattii serotype C isolate NIH257 at 0.5 ug/ml
[7] = tested on: Cryptococcus gattii species complex; assay: Antimicrobial activity against fluconazole-resistant Cryptococcus gattii serotype B isolate NIH409 at 0.5 ug/ml; in short: as §1
[8] = tested on: Cryptococcus gattii species complex; assay: Antimicrobial activity against fluconazole-resistant Cryptococcus gattii serotype B isolate NIH535 at 0.5 ug/ml; in short: as §1
[9] = tested on: Cryptococcus gattii species complex; assay: Antimicrobial activity against fluconazole-resistant Cryptococcus gattii serotype B isolate NIH754 at 0.5 ug/ml; in short: as §1
[10] = tested on: Cryptococcus deuterogattii; assay: Antimicrobial activity against fluconazole-resistant Cryptococcus gattii serotype B isolate NIH444 at 0.5 ug/ml; in short: as §1
[11] = tested on: Cryptococcus gattii species complex; assay: Antimicrobial activity against fluconazole-resistant Cryptococcus gattii serotype C isolate H0058-1-818 at 0.5 ug/ml
[12] = tested on: Cryptococcus gattii species complex; assay: Antimicrobial activity against fluconazole-resistant Cryptococcus gattii serotype B isolate B5763 at 0.5 ug/ml; in short: as §1
[13] = tested on: Cryptococcus gattii species complex; assay: Antimicrobial activity against fluconazole-resistant Cryptococcus gattii serotype B isolate NIH200 at 0.5 ug/ml; in short: as §1
[14] = tested on: Cryptococcus gattii species complex; assay: Antimicrobial activity against fluconazole-resistant Cryptococcus gattii serotype B isolate B5788 at 0.5 ug/ml; in short: as §1
[15] = tested on: Cryptococcus gattii species complex; assay: Antimicrobial activity against fluconazole-resistant Cryptococcus gattii serotype B isolate NIH198 at 0.5 ug/ml; in short: as §1
[16] = tested on: Cryptococcus gattii species complex; assay: Antimicrobial activity against fluconazole-resistant Cryptococcus gattii serotype B isolate B4506 at 0.5 ug/ml; in short: as §1
[17] = tested on: Cryptococcus gattii species complex; assay: Antimicrobial activity against fluconazole-resistant Cryptococcus gattii serotype B isolate RB3 at 0.5 ug/ml
[18] = tested on: Cryptococcus gattii species complex; assay: Antimicrobial activity against fluconazole-resistant Cryptococcus gattii serotype B isolate NIH189 at 0.5 ug/ml; in short: as §1
[19] = tested on: Cryptococcus gattii species complex; assay: Antimicrobial activity against fluconazole-resistant Cryptococcus gattii serotype C isolate NIH34 at 0.5 ug/ml
[20] = tested on: Cryptococcus gattii species complex; assay: Antimicrobial activity against fluconazole-resistant Cryptococcus gattii serotype C isolate NIH34 at 64 ug/ml
[21] = tested on: Cryptococcus gattii species complex; assay: Antimicrobial activity against fluconazole-resistant Cryptococcus gattii serotype B isolate NIH754 at 64 ug/ml; in short: as §1
[22] = tested on: Cryptococcus gattii species complex; assay: Antimicrobial activity against fluconazole-resistant Cryptococcus gattii serotype B isolate B3939 at 64 ug/ml; in short: as §1
[23] = tested on: Cryptococcus gattii species complex; assay: Antimicrobial activity against fluconazole-resistant Cryptococcus gattii serotype C isolate H0058-1-818 at 64 ug/ml
[24] = tested on: Cryptococcus gattii species complex; assay: Antimicrobial activity against fluconazole-resistant Cryptococcus gattii serotype B isolate B4506 at 64 ug/ml; in short: as §1
[25] = tested on: Cryptococcus deuterogattii; assay: Antimicrobial activity against fluconazole-resistant Cryptococcus gattii serotype B isolate NIH444 at 64 ug/ml; in short: as §1
[26] = tested on: Cryptococcus gattii species complex; assay: Antimicrobial activity against fluconazole-resistant Cryptococcus gattii serotype B isolate NIH771 at 64 ug/ml
[27] = tested on: Cryptococcus gattii species complex; assay: Antimicrobial activity against fluconazole-resistant Cryptococcus gattii serotype B isolate NIH535 at 64 ug/ml; in short: as §1
[28] = tested on: Cryptococcus gattii species complex; assay: Antimicrobial activity against fluconazole-resistant Cryptococcus gattii serotype B isolate B5788 at 64 ug/ml; in short: as §1
[29] = tested on: Cryptococcus gattii species complex; assay: Antimicrobial activity against fluconazole-resistant Cryptococcus gattii serotype B isolate NIH184 at 64 ug/ml; in short: as §1
[30] = tested on: Cryptococcus gattii species complex; assay: Antimicrobial activity against fluconazole-resistant Cryptococcus gattii serotype B isolate NIH412 at 64 ug/ml; in short: as §1
[31] = tested on: Cryptococcus gattii species complex; assay: Antimicrobial activity against fluconazole-resistant Cryptococcus gattii serotype B isolate NIH198 at 64 ug/ml; in short: as §1
[32] = tested on: Cryptococcus gattii species complex; assay: Antimicrobial activity against fluconazole-resistant Cryptococcus gattii serotype B isolate RB3 at 64 ug/ml
[33] = tested on: Cryptococcus gattii species complex; assay: Antimicrobial activity against fluconazole-resistant Cryptococcus gattii serotype B isolate NIH200 at 64 ug/ml; in short: as §1
[34] = tested on: Cryptococcus gattii species complex; assay: Antimicrobial activity against fluconazole-resistant Cryptococcus gattii serotype C isolate NIH257 at 64 ug/ml
[35] = tested on: Cryptococcus gattii species complex; assay: Antimicrobial activity against fluconazole-resistant Cryptococcus gattii serotype B isolate NIH409 at 64 ug/ml; in short: as §1
[36] = tested on: Cryptococcus gattii species complex; assay: Antimicrobial activity against fluconazole-resistant Cryptococcus gattii serotype B isolate B5763 at 64 ug/ml; in short: as §1
[37] = tested on: Cryptococcus gattii species complex; assay: Antimicrobial activity against fluconazole-resistant Cryptococcus gattii serotype B isolate NIH189 at 64 ug/ml; in short: as §1
[38] = tested on: Cryptococcus gattii species complex; assay: Antimicrobial activity against fluconazole-resistant Cryptococcus gattii serotype C isolate H00581-1941 at 64 ug/ml
[39] = tested on: Cryptococcus gattii species complex; assay: Antimicrobial activity against fluconazole-resistant Cryptococcus gattii serotype B isolate B4506 at 3.2 ug/ml; in short: as §1
[40] = tested on: Cryptococcus deuterogattii; assay: Antimicrobial activity against fluconazole-resistant Cryptococcus gattii serotype B isolate NIH444 at 3.2 ug/ml; in short: as §1
[41] = tested on: Cryptococcus gattii species complex; assay: Antimicrobial activity against fluconazole-resistant Cryptococcus gattii serotype B isolate B5763 at 3.2 ug/ml; in short: as §1
[42] = tested on: Cryptococcus gattii species complex; assay: Antimicrobial activity against fluconazole-resistant Cryptococcus gattii serotype C isolate H00581-1941 at 3.2 ug/ml
[43] = tested on: Cryptococcus gattii species complex; assay: Antimicrobial activity against fluconazole-resistant Cryptococcus gattii serotype B isolate NIH184 at 3.2 ug/ml; in short: as §1
[44] = tested on: Cryptococcus gattii species complex; assay: Antimicrobial activity against fluconazole-resistant Cryptococcus gattii serotype B isolate NIH771 at 3.2 ug/ml
[45] = tested on: Cryptococcus gattii species complex; assay: Antimicrobial activity against fluconazole-resistant Cryptococcus gattii serotype B isolate NIH535 at 3.2 ug/ml; in short: as §1
[46] = tested on: Cryptococcus gattii species complex; assay: Antimicrobial activity against fluconazole-resistant Cryptococcus gattii serotype C isolate NIH257 at 3.2 ug/ml
[47] = tested on: Cryptococcus gattii species complex; assay: Antimicrobial activity against fluconazole-resistant Cryptococcus gattii serotype B isolate NIH412 at 3.2 ug/ml; in short: as §1
[48] = tested on: Cryptococcus gattii species complex; assay: Antimicrobial activity against fluconazole-resistant Cryptococcus gattii serotype C isolate NIH34 at 3.2 ug/ml
[49] = tested on: Cryptococcus gattii species complex; assay: Antimicrobial activity against fluconazole-resistant Cryptococcus gattii serotype B isolate NIH754 at 3.2 ug/ml; in short: as §1
[50] = tested on: Cryptococcus gattii species complex; assay: Antimicrobial activity against fluconazole-resistant Cryptococcus gattii serotype B isolate B3939 at 3.2 ug/ml; in short: as §1
[51] = tested on: Cryptococcus gattii species complex; assay: Antimicrobial activity against fluconazole-resistant Cryptococcus gattii serotype B isolate NIH189 at 3.2 ug/ml; in short: as §1
[52] = tested on: Cryptococcus gattii species complex; assay: Antimicrobial activity against fluconazole-resistant Cryptococcus gattii serotype B isolate NIH409 at 3.2 ug/ml; in short: as §1
[53] = tested on: Cryptococcus gattii species complex; assay: Antimicrobial activity against fluconazole-resistant Cryptococcus gattii serotype B isolate NIH200 at 3.2 ug/ml; in short: as §1
[54] = tested on: Cryptococcus gattii species complex; assay: Antimicrobial activity against fluconazole-resistant Cryptococcus gattii serotype C isolate H0058-1-818 at 3.2 ug/ml
[55] = tested on: Cryptococcus gattii species complex; assay: Antimicrobial activity against fluconazole-resistant Cryptococcus gattii serotype B isolate B5788 at 3.2 ug/ml; in short: as §1
[56] = tested on: Cryptococcus gattii species complex; assay: Antimicrobial activity against fluconazole-resistant Cryptococcus gattii serotype B isolate RB3 at 3.2 ug/ml
[57] = tested on: Cryptococcus gattii species complex; assay: Antimicrobial activity against fluconazole-resistant Cryptococcus gattii serotype B isolate NIH198 at 3.2 ug/ml; in short: as §1

Measured: Activity

CO[C@@H](/C(C)=C/C=C/C(C)=C/c1coc(C)n1)[C@@H](C)[C@@H]1C[C@H](O)[C@@]2(C)O[C@@H]2/C=C/[C@@H](C)[C@H]2C[C@H](CC(=O)O2)C[C@@H]2O[C@H]2C(=O)O1
inactive: [1] | [2] | [3] | [4] | [5] | [6] | [7] | [8] | [9] | [10] | [11] | [12] | [13] | [14] | [15] | [16] | [17] | [18] | [19]

CC(/C=C/C(=O)NO)=C\[C@@H](C)C(=O)c1ccc(N(C)C)cc1
inactive: [20] | [21] | [22] | [23] | [24] | [25] | [26] | [27] | [28] | [29] | [30] | [31] | [32] | [33] | [34] | [35] | [36] | [37] | [38]

CN1C(=O)[C@]23CC4=CC=C[C@H](O)[C@H]4N2C(=O)[C@@]1(CO)SS3
inactive: [39] | [40] | [41] | [42] | [43] | [44] | [45] | [46] | [47] | [48] | [49] | [50] | [51] | [52] | [53] | [54] | [55] | [56] | [57]
